From ChEMBL document CHEMBL4196194, “De Novo Design of α-Helical Lipopeptides Targeting Viral Fusion Proteins: A Promising Strategy for Relatively Broad-Spectrum Antiviral Drug Discovery” (J Med Chem, 2018)
The source made the active and inactive calls. No cut-off for these calls is given here. Where a SMILES comes first, the peptide text is derived from it. [ ]: non-standard residue; d: D form. The star is where a group is joined. Palmitoyl = CCCCCCCCCCCCCCCC(=O)*; βAla = NCCC(=O)O

What was measured:
[1] = system: Influenza A virus; assay: Inhibition of influenza A virus infected in MDCK cells assessed as inhibition of viral load treated with compound at 0 to 10 hrs post-infection by RT-qPCR method based time of addition assay; format: functional
Method in brief: (§1)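 MDCK cells (2.0 × 10^5/well) washed with PBS, virus adsorbed (MOI 0.05) 60 min at 4 °C, washed, then compound present only during 0–10, 0–2, 2–5, 5–8 or 8–10 h postinfection; cultured in fresh medium to 10 h, total RNA extracted, viral load by absolute one-step RT-qPCR; triplicate, versus PBS control.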

[2] = system: Influenza A virus; assay: Antiviral activity against influenza A virus assessed as inhibition of viral replicon activity incubated for 30 hrs by firefly luciferase reporter gene assay; format: functional, organism-based
Method in brief: (§2)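 HEK293T cells (2.5 × 10^4/well) transfected with plasmids for NP, PB1, PB2, PA plus p0LN-S-Luc firefly and pRL-SV40 Renilla reporters; serially diluted compound added 6 h post-transfection, luciferase read after 30 h by Dual-Glo. Activity = firefly/Renilla ratio; % inhibition normalized to positive and negative controls, curve-fitted; three independent measurements.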

[3] = system: Influenza A virus; assay: Inhibition of influenza A virus infected in MDCK cells assessed as inhibition of viral load treated with compound at 2 to 5 hrs post-infection by RT-qPCR method based time of addition assay; format: functional, organism-based; method in brief: as §1
[4] = system: Influenza A virus; settings: A/Puerto Rico/8/1934(H1N1), 0.1 to 1000 uM
[5] = system: Influenza A virus; settings: Hong Kong/8/1968(H3N2), 0.1 to 1000 uM
[6] = system: Influenza A virus; assay: Inhibition of influenza A virus infected in MDCK cells assessed as inhibition of viral load treated with compound at 0 to 2 hrs post-infection by RT-qPCR method based time of addition assay; format: functional; method in brief: as §1
[7] = system: Influenza A virus; assay: Inhibition of influenza A virus infected in MDCK cells assessed as inhibition of viral load treated with compound at 5 to 8 hrs post-infection by RT-qPCR method based time of addition assay; format: functional, organism-based; method in brief: as §1
[8] = system: Influenza A virus; assay: Antiviral activity against Influenza A virus (A/Puerto Rico/8/1934(H1N1)) infected in HEK293T cells assessed as inhibition of viral replicon activity up to 20 uM incubated for 30 hrs by dual-Glo luciferase assay; format: functional, organism-based; method in brief: as §2
[9] = system: Influenza A virus; assay: Antiviral activity against influenza A virus Hong Kong/8/1968(H3N2) infected in HEK293T cells assessed as inhibition of viral replicon activity up to 20 uM incubated for 30 hrs by dual-Glo luciferase assay; format: functional, organism-based; method in brief: as §2
[10] = Cytotoxicity in human HuH7 cells assessed as reduction in cell viability incubated for 48 hrs by CCK8 assay; format: cell-based, Huh-7
Method in brief: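 Huh-7 cells (1 × 10^5 cells/mL suspension seeded) grown 12 h at 37 °C, 5% CO2, then serially diluted peptide added for 48 h; untreated blank and Triton X-100 controls. CCK-8 added for 2 h, absorbance at 450 nm.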

[11] = Inhibition of MERS-CoV spike protein-mediated cell-cell fusion in 293T/MERS/EGPF cells assessed as reduction in cell fusion incubated for 4 hrs by inverted fluorescence microscopy; format: cell-based, Middle East respiratory syndrome-related coronavirus
Method in brief: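 Huh-7 cells expressing DPP4 plated 5 × 10^4/well, 5 h at 37 °C; serially diluted peptide added, then 293T cells carrying MERS-CoV S and EGFP (or EGFP-only control cells), 1 × 10^4/well. After 4 h coculture at 37 °C, fused and unfused effector cells counted by fluorescence microscopy.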

Row | Compound | inhibition [1] | IC50 [2] | inhibition [2] | inhibition [3] | inhibition [4] | inhibition [5] | inhibition [6] | inhibition [7] | Activity [8] | Activity [9] | CC50 at 48 h [10] | EC50 [11]
1 | NC(=O)c1nc(F)cnc1O | Active | 26.2 µM | Dose-dependent effect | Active | inactive | inactive | Active | Active |  |  |  | 
2 | CC[C@H](C)[C@H](NC(=O)[C@H](Cc1ccc(O)cc1)NC(=O)[C@H](CO)NC(=O)[C@H](CCC(=O)O)NC(=O)[C@H](CCC(=O)O)NC(=O)[C@H](CC(C)C)NC(=O)[C@H](CCCCN)NC(=O)[C@H](CCCCN)NC(=O)[C@@H](NC(=O)[C@@H](NC(=O)[C@H](CCC(=O)O)NC(=O)[C@H](CCC(=O)O)NC(=O)[C@H](CC(C)C)NC(=O)[C@H](CCCCN)NC(=O)[C@H](CCCCN)NC(=O)[C@H](CCSC)NC(=O)[C@H](CCC(=O)O)NC(=O)[C@H](Cc1ccc(O)cc1)NC(=O)[C@H](CCC(=O)O)NC(=O)[C@H](CC(C)C)NC(=O)[C@H](CC(=O)O)NC(=O)[C@H](CC(C)C)NC(=O)[C@H](CC(C)C)NC(=O)[C@@H](NC(=O)[C@@H](NC(=O)[C@H](CC(N)=O)NC(=O)[C@@H](NC(=O)[C@H](CCC(N)=O)NC(=O)[C@@H](NC(=O)[C@H](CC(C)C)NC(=O)[C@H](CO)NC(C)=O)[C@@H](C)O)[C@@H](C)CC)[C@@H](C)O)[C@@H](C)O)C(C)C)C(C)C)C(=O)N[C@@H](CC(=O)O)C(=O)N[C@@H](CC(C)C)C(=O)N[C@@H](CCCCN)C(=O)N[C@@H](CCC(=O)O)C(=O)N[C@@H](CC(C)C)C(N)=O |  |  |  |  |  |  |  |  | inactive | inactive | > 100 µM | 150 nM
3 | CCCCCCCCCCCCCCCC(=O)NCCCC[C@H](NC(=O)CCNC(=O)[C@H](CCCCN)NC(=O)[C@H](CCCCN)NC(=O)[C@H](CO)NC(=O)[C@H](Cc1ccccc1)NC(=O)[C@H](CCC(=O)O)NC(=O)[C@H](CCC(=O)O)NC(=O)[C@H](Cc1ccccc1)NC(=O)[C@H](CCCCN)NC(=O)[C@H](CCCCN)NC(=O)[C@H](CO)NC(=O)[C@H](Cc1ccccc1)NC(=O)[C@H](CCC(=O)O)NC(=O)[C@H](CCC(=O)O)NC(=O)[C@H](Cc1ccccc1)NC(=O)[C@H](CCCCN)NC(=O)[C@H](CCCCN)NC(=O)[C@H](CO)NC(=O)[C@H](Cc1ccccc1)NC(=O)[C@H](CCC(=O)O)NC(=O)[C@H](CCC(=O)O)NC(=O)[C@H](Cc1ccccc1)NC(=O)[C@H](CCCCN)NC(=O)[C@H](CCCCN)NC(=O)[C@H](CO)NC(=O)[C@H](Cc1ccccc1)NC(=O)[C@H](CCC(=O)O)NC(=O)[C@H](CCC(=O)O)NC(=O)[C@H](Cc1ccccc1)NC(=O)[C@H](CCCCN)NC(=O)[C@H](CCCCN)NC(=O)[C@H](CO)NC(=O)[C@H](Cc1ccccc1)NC(=O)[C@H](CCC(=O)O)NC(=O)[C@H](CCC(=O)O)NC(=O)[C@H](Cc1ccccc1)NC(C)=O)C(N)=O (Ac-FEEFSKKFEEFSKKFEEFSKKFEEFSKKFEEFSKK[βAla]K(Palmitoyl)-NH2) |  |  |  |  |  |  |  |  |  |  | > 100 µM | 3110 nM
